pIC50: −log10 of the molar value. Active and inactive are the calls of the source.
Experiments:
[1] = target: T1, Probable periplasmic serine endoprotease DegP-like (Chlamydia trachomatis, UniProt P18584); assay: Inhibition of recombinant Chlamydia trachomatis HtrA serine protease using MeOCoum-ENLHLPLPI1F-D as substrate measured after 30 mins
T1 sequence (P18584 whole entry): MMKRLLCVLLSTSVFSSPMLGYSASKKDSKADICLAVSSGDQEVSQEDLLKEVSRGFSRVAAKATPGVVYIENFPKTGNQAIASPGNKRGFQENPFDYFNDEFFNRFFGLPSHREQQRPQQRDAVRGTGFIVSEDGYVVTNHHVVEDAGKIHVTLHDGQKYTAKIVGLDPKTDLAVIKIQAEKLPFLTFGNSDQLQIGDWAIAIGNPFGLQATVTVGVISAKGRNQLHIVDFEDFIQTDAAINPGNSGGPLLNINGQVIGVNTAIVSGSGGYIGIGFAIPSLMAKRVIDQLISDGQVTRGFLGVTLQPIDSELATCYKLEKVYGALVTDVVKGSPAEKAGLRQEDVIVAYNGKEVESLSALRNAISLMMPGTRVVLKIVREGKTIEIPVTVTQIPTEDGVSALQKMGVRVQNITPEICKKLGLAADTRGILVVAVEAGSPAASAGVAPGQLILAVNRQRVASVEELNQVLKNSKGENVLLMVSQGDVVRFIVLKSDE

[2] = target: T2, Probable periplasmic serine endoprotease DegP-like (Chlamydia trachomatis) (UniProt P18584); assay: Potency index, ratio of JO146 IC50 to test compound IC50 for inhibition of recombinant Chlamydia trachomatis HtrA serine protease using MeOCoum-ENLHLPLPI1F-D as substrate measured after 30 mins
T2 sequence (whole entry): T1 sequence (P18584 whole entry)

[3] = tested on: Chlamydia trachomatis; assay: Antibacterial activity against Chlamydia trachomatis D/UW-3/Cx infected in human HEp-2 cells assessed as reduction in bacterial titer below threshold at 50 uM administered at 16 hrs post infection and measured 44 hrs post infection; type: functional, organism-based; details: time 28.0 hrs
In short: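 C. trachomatis D (D/UW-3/Cx) in monolayers seeded 20,000 cells/well 24 h before infection; synchronised at 500 × g, 28 °C, 30 min; treated at 16 h PI (25, 50, 100 µM, triplicate) beside 1% v/v DMSO and media controls; harvested 44 h PI, passaged onto fresh monolayers, fixed, stained; IFU/mL compared against limit of detection.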

[4] = tested on: Chlamydia pecorum; assay: Antibacterial activity against Chlamydia pecorum MC/MarsBar infected in human HEp-2 cells assessed as reduction in bacterial titre at 25 uM administered at 16 hrs post infection and measured 44 hrs post infection; type: functional, organism-based; details: time 28.0 hrs
[5] = tested on: HEp-2; assay: Cytotoxicity against human HEp-2 cells assessed as reduction in cell viability by measuring MTS reduction at 25 uM measured after 24 hrs by MTS assay relative to control; type: toxicity, cell-based; details: hep-2, 24 h
In short: (§1)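 HEp-2 cells plated at 5000/well, treated 24 h after plating with 25 or 100 µM inhibitor, 1% v/v DMSO or medium alone, triplicate; after 24 h exposure, MTS/PMS added for 4 h and A490 read; viability expressed relative to DMSO control; mean ± SEM, n = 3.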

[6] = tested on: HEp-2; assay: Cytotoxicity against human HEp-2 cells assessed as loss of cell integrity by measuring cytosolic LDH release at 25 to 100 uM […] by LDH assay; type: toxicity, cell-based; details: hep-2, 100 µM, dose 25-100 µM
In short: (§2)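 HEp-2 cells at 5000/well, dosed 24 h after plating with 25 or 100 µM, 1% v/v DMSO or medium, triplicate; after 8 h treatment supernatant taken, incubated 30 min with CytoTox reagent then stop solution, A490 read; maximum release from untreated cells lysed with 0.8% v/v Triton X-100 45 min before harvest; extracellular LDH as % of maximum; n = 3.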

[7] = tested on: HEp-2; assay: Cytotoxicity against human HEp-2 cells assessed as reduction in cell viability measured after 24 hrs by MTS assay; type: toxicity, cell-based; details: hep-2, 24 h; in short: as §1
[8] = tested on: HEp-2; assay: Cytotoxicity against human HEp-2 cells assessed as loss of cell integrity by measuring cytosolic LDH release at 25 to 100 uM […] by LDH assay relative to control; type: toxicity, cell-based; details: hep-2, 100 µM, dose 25-100 µM; in short: as §2
[9] = Cytotoxicity against human HEp-2 cells assessed as cell viability at 25 to 100 uM measured after 24 hrs by MTS assay relative to control; type: toxicity, cell-based; details: dose 25-100 µM, read-out: Activity; in short: as §1
[10] = tested on: Chlamydia trachomatis; assay: Antibacterial activity against Chlamydia trachomatis D/UW-3/Cx infected in human HEp-2 cells assessed as reduction in bacterial titer at 25 to 100 uM administered at 16 hrs post infection and measured 44 hrs post infection; type: functional, organism-based; details: dose 25-100 µM, time 28.0 hrs
[11] = tested on: Chlamydia pecorum; assay: Antibacterial activity against Chlamydia pecorum MC/MarsBar infected in human HEp-2 cells assessed as reduction in bacterial titre at 25 to 100 uM administered at 16 hrs post infection and measured 44 hrs post infection; type: functional, organism-based; details: dose 25-100 µM, time 28.0 hrs
[12] = Cytotoxicity against human HEp-2 cells assessed as cell viability at 100 uM measured after 24 hrs by MTS assay relative to control; type: toxicity, cell-based; details: read-out: Activity; in short: as §1
[13] = tested on: HEp-2; assay: Cytotoxicity against human HEp-2 cells assessed as loss of cell integrity by measuring cytosolic LDH release at 100 uM […] by LDH assay; type: toxicity, cell-based; details: hep-2, 100 µM; in short: as §2

Structure (SMILES) | pIC50 [1] | Activity [5] [%] | Activity [6] | Activity [7] | other results
CC(C)C(NC(=O)[C@@H]1CCCN1C(=O)[C@@H](NC(=O)OC(C)(C)C)C(C)C)P(=O)(Oc1ccccc1)Oc1ccccc1 (some centres not stated) | 4.66 |  |  |  | 
CC(C)C(NC(=O)[C@@H]1CCCN1C(=O)[C@@H](NC(=O)OC(C)(C)C)C(C)(C)C)P(=O)(Oc1ccccc1)Oc1ccccc1 (some centres not stated) | 4.80 |  |  |  | Ratio IC50 [2]: 1.38
CC(C)C(NC(=O)[C@@H]1C[C@@H](c2ccccc2)CN1C(=O)[C@@H](NC(=O)OC(C)(C)C)C(C)(C)C)P(=O)(Oc1ccccc1)Oc1ccccc1 (mixture of isomers) | 4.23 | < 30 | Non-Toxic |  | Activity [3]: Active; Activity [4]: Active
CC(C)C(NC(=O)[C@@H]1C[C@@H](OC(=O)CN)CN1C(=O)[C@@H](NC(=O)OC(C)(C)C)C(C)(C)C)P(=O)(Oc1ccccc1)Oc1ccccc1 (mixture of isomers) | 4.86 | < 30 | Non-Toxic |  | 
CC(C)C(NC(=O)[C@@H]1C[C@@H](n2cc(C(N)=O)nn2)CN1C(=O)[C@@H](NC(=O)OC(C)(C)C)C(C)(C)C)P(=O)(Oc1ccccc1)Oc1ccccc1 (mixture of isomers) |  |  |  | Non-Toxic | 
CC(C)C(NC(=O)[C@@H]1C[C@@H](C2CCCCC2)CN1C(=O)[C@@H](NC(=O)OC(C)(C)C)C(C)(C)C)P(=O)(Oc1ccccc1)Oc1ccccc1 (mixture of isomers) | 3.79 |  |  |  | Activity [8]: 80%; Activity [3]: Active; Activity [4]: Active; viability at 24 h, up to 100 µM [9]: 10%
CC(C)C(NC(=O)[C@@H]1C[C@@H](n2nnc(O)c2O)CN1C(=O)[C@@H](NC(=O)OC(C)(C)C)C(C)(C)C)P(=O)(Oc1ccccc1)Oc1ccccc1 (mixture of isomers) |  |  |  | Non-Toxic | 
CC(C)C(NC(=O)[C@@H]1C[C@@H](n2cc(CO)nn2)CN1C(=O)[C@@H](NC(=O)OC(C)(C)C)C(C)(C)C)P(=O)(Oc1ccccc1)Oc1ccccc1 (mixture of isomers) | 4.10 |  |  | Non-Toxic | Activity [10]: Active
CC(C)C(NC(=O)[C@@H]1C[C@@H](n2nncc2C(C)(C)O)CN1C(=O)[C@@H](NC(=O)OC(C)(C)C)C(C)(C)C)P(=O)(Oc1ccccc1)Oc1ccccc1 (mixture of isomers) | 4.02 |  |  | Non-Toxic | Activity [10]: Active
CC(C)C(NC(=O)[C@@H]1C[C@H](n2nncc2C(C)(C)O)CN1C(=O)[C@@H](NC(=O)OC(C)(C)C)C(C)(C)C)P(=O)(Oc1ccccc1)Oc1ccccc1 (mixture of isomers) | 4.52 |  |  | Non-Toxic | Activity [11]: Active; Activity [10]: Active
CC(C)C(NC(=O)[C@@H]1C[C@@H](n2cc(C(C)(C)O)nn2)CN1C(=O)[C@@H](NC(=O)OC(C)(C)C)C(C)(C)C)P(=O)(Oc1ccccc1)Oc1ccccc1 (mixture of isomers) | 4.14 |  |  | Non-Toxic | 
CC(C)C(NC(=O)[C@@H]1C[C@@H](n2nncc2C(N)=O)CN1C(=O)[C@@H](NC(=O)OC(C)(C)C)C(C)(C)C)P(=O)(Oc1ccccc1)Oc1ccccc1 (mixture of isomers) |  |  |  | Non-Toxic | Activity [11]: Active; Activity [10]: Active
CC(C)C(NC(=O)[C@@H]1C[C@@H](O)CN1C(=O)[C@@H](NC(=O)OC(C)(C)C)C(C)(C)C)P(=O)(Oc1ccccc1)Oc1ccccc1 (mixture of isomers) | 4.85 | < 30 | Non-Toxic |  | 
CC(=O)O[C@@H]1C[C@@H](C(=O)NC(C(C)C)P(=O)(Oc2ccccc2)Oc2ccccc2)N(C(=O)[C@@H](NC(=O)OC(C)(C)C)C(C)(C)C)C1 (mixture of isomers) | 5.41 | < 30 | Non-Toxic |  | Activity [3]: Active; Activity [4]: Active
CC(C)C(NC(=O)[C@@H]1C[C@H](O)CN1C(=O)[C@@H](NC(=O)OC(C)(C)C)C(C)(C)C)P(=O)(Oc1ccccc1)Oc1ccccc1 (mixture of isomers) | 4.31 | < 30 | Non-Toxic |  | 
CC(C)C(NC(=O)[C@@H]1C[C@H](n2nnc(O)c2O)CN1C(=O)[C@@H](NC(=O)OC(C)(C)C)C(C)(C)C)P(=O)(Oc1ccccc1)Oc1ccccc1 (mixture of isomers) | 4.64 |  |  | Non-Toxic | 
CC(C)C(NC(=O)[C@@H]1C[C@H](n2cc(CO)nn2)CN1C(=O)[C@@H](NC(=O)OC(C)(C)C)C(C)(C)C)P(=O)(Oc1ccccc1)Oc1ccccc1 (mixture of isomers) |  |  |  | Non-Toxic | 
CC(C)C(NC(=O)[C@@H]1C[C@@H](OC(=O)CCN)CN1C(=O)[C@@H](NC(=O)OC(C)(C)C)C(C)(C)C)P(=O)(Oc1ccccc1)Oc1ccccc1 (mixture of isomers) | 4.82 | < 30 | Non-Toxic |  | 
CC(C)C(NC(=O)[C@@H]1CCCCN1C(=O)[C@@H](NC(=O)OC(C)(C)C)C(C)(C)C)P(=O)(Oc1ccccc1)Oc1ccccc1 (mixture of isomers) | 4.09 | < 30 | Non-Toxic |  | Activity [3]: Active; Activity [4]: Active; viability at 24 h, 100 µM [12]: 50%; Activity [13]: Non-Toxic
